# System: HEK-293T
# Assay: Multiplex assay against HEK293T
# Format: toxicity, cell-based
# Details: human
# Procedure, shortened: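 Phenotypes for tubulin, mitochondrial mass and membrane permeability are expressed as per cents of healthy-nucleus cells. Cells were stained live at seeding with Hoechst33342, BioTracker Green Microtubule Cytoskeleton Dye, MitoTracker Red and Annexin V Alexa Fluor 680, then imaged after compound addition on a CQ1 microscope at 37°C and 5% CO2. Machine-learning gating in CellPathfinder separated Hoechst high-intensity objects from normal cells, divided normal cells by nuclear state (healthy, pyknosed, fragmented) and divided pyknosed cells into mitotic or apoptotic.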
# [1] = 12 h, 1 µM, compound concentration 1 uM, replicate 1
# [2] = 12 h, 1 µM, compound concentration 1 uM, replicate 2
# [3] = 12 h, 10 µM, compound concentration 10 uM, replicate 1
# [4] = 12 h, 10 µM, compound concentration 10 uM, replicate 2
# [5] = 24 h, 1 µM, compound concentration 1 uM, replicate 1
# [6] = 24 h, 1 µM, compound concentration 1 uM, replicate 2
# [7] = 24 h, 10 µM, compound concentration 10 uM, replicate 1
# [8] = 24 h, 10 µM, compound concentration 10 uM, replicate 2
# [9] = 48 h, 1 µM, compound concentration 1 uM, replicate 1
# [10] = 48 h, 1 µM, compound concentration 1 uM, replicate 2
# [11] = 48 h, 10 µM, compound concentration 10 uM, replicate 1
# [12] = 48 h, 10 µM, compound concentration 10 uM, replicate 2
compound,measurement,setting,value
COc1ccc2c(c1OCc1ccccc1)C[C@@H](C(=O)O)N(C(=O)C(c1ccccc1)c1ccccc1)C2 [OLODANRIGAN],Population Apoptotic (%),[1],39%
same,Population Fragmented Nuclei (%),[1],6%
same,Population Healthy Nuclei (%),[1],82%
same,Population Hoechst High Intensity Objects (%),[1],7%
same,Population Membrane Permeable-Phenotype (%),[1],0%
same,Population Mitochondria Different-Phenotype (%),[1],44%
same,Population Mitotic Cells (%),[1],60%
same,Population Normal (%),[1],92%
same,Population Pyknosed Nuclei (%),[1],11%
same,Population Tubulin-Different-Phenotype (%),[1],21%
same,Total Cell Count,[1],419
same,Population Apoptotic (%),[2],43%
same,Population Fragmented Nuclei (%),[2],7%
same,Population Healthy Nuclei (%),[2],81%
same,Population Mitochondria Different-Phenotype (%),[2],48%
same,Population Mitotic Cells (%),[2],56%
same,Population Pyknosed Nuclei (%),[2],10%
same,Population Tubulin-Different-Phenotype (%),[2],17%
same,Total Cell Count,[2],409
same,Population Apoptotic (%),[3],45%
same,Population Fragmented Nuclei (%),[3],6%
same,Population Healthy Nuclei (%),[3],81%
same,Population Hoechst High Intensity Objects (%),[3],6%
same,Population Membrane Permeable-Phenotype (%),[3],0%
same,Population Mitochondria Different-Phenotype (%),[3],42%
same,Population Mitotic Cells (%),[3],54%
same,Population Normal (%),[3],93%
same,Population Pyknosed Nuclei (%),[3],12%
same,Population Tubulin-Different-Phenotype (%),[3],35%
same,Total Cell Count,[3],389
same,Population Apoptotic (%),[4],44%
same,Population Fragmented Nuclei (%),[4],4%
same,Population Healthy Nuclei (%),[4],83%
same,Population Hoechst High Intensity Objects (%),[4],3%
same,Population Mitochondria Different-Phenotype (%),[4],58%
same,Population Mitotic Cells (%),[4],55%
same,Population Normal (%),[4],96%
same,Population Tubulin-Different-Phenotype (%),[4],27%
same,Total Cell Count,[4],368
same,Population Apoptotic (%),[5],46%
same,Population Fragmented Nuclei (%),[5],11%
same,Population Healthy Nuclei (%),[5],78%
same,Population Hoechst High Intensity Objects (%),[5],3%
same,Population Membrane Permeable-Phenotype (%),[5],0%
same,Population Mitochondria Different-Phenotype (%),[5],24%
same,Population Mitotic Cells (%),[5],53%
same,Population Normal (%),[5],96%
same,Population Pyknosed Nuclei (%),[5],10%
same,Population Tubulin-Different-Phenotype (%),[5],15%
same,Total Cell Count,[5],614
same,Population Apoptotic (%),[6],19%
same,Population Fragmented Nuclei (%),[6],10%
same,Population Healthy Nuclei (%),[6],81%
same,Population Hoechst High Intensity Objects (%),[6],6%
same,Population Membrane Permeable-Phenotype (%),[6],1%
same,Population Mitochondria Different-Phenotype (%),[6],30%
same,Population Mitotic Cells (%),[6],80%
same,Population Normal (%),[6],93%
same,Population Pyknosed Nuclei (%),[6],8%
same,Population Tubulin-Different-Phenotype (%),[6],14%
same,Total Cell Count,[6],521
same,Population Apoptotic (%),[7],40%
same,Population Fragmented Nuclei (%),[7],7%
same,Population Healthy Nuclei (%),[7],78%
same,Population Hoechst High Intensity Objects (%),[7],6%
same,Population Membrane Permeable-Phenotype (%),[7],0%
same,Population Mitochondria Different-Phenotype (%),[7],34%
same,Population Mitotic Cells (%),[7],59%
same,Population Normal (%),[7],93%
same,Population Pyknosed Nuclei (%),[7],13%
same,Population Tubulin-Different-Phenotype (%),[7],32%
same,Total Cell Count,[7],456
same,Population Apoptotic (%),[8],43%
same,Population Fragmented Nuclei (%),[8],10%
same,Population Healthy Nuclei (%),[8],79%
same,Population Mitochondria Different-Phenotype (%),[8],57%
same,Population Mitotic Cells (%),[8],56%
same,Population Pyknosed Nuclei (%),[8],9%
same,Population Tubulin-Different-Phenotype (%),[8],28%
same,Total Cell Count,[8],414
same,Population Apoptotic (%),[9],26%
same,Population Fragmented Nuclei (%),[9],13%
same,Population Healthy Nuclei (%),[9],80%
same,Population Hoechst High Intensity Objects (%),[9],2%
same,Population Membrane Permeable-Phenotype (%),[9],0%
same,Population Mitochondria Different-Phenotype (%),[9],15%
same,Population Mitotic Cells (%),[9],73%
same,Population Normal (%),[9],97%
same,Population Pyknosed Nuclei (%),[9],5%
same,Population Tubulin-Different-Phenotype (%),[9],11%
same,Total Cell Count,[9],1083
same,Population Apoptotic (%),[10],22%
same,Population Fragmented Nuclei (%),[10],15%
same,Population Healthy Nuclei (%),[10],79%
same,Population Mitochondria Different-Phenotype (%),[10],18%
same,Population Mitotic Cells (%),[10],77%
same,Population Tubulin-Different-Phenotype (%),[10],10%
same,Total Cell Count,[10],818
same,Population Apoptotic (%),[11],32%
same,Population Fragmented Nuclei (%),[11],12%
same,Population Healthy Nuclei (%),[11],78%
same,Population Hoechst High Intensity Objects (%),[11],5%
same,Population Membrane Permeable-Phenotype (%),[11],0%
same,Population Mitochondria Different-Phenotype (%),[11],22%
same,Population Mitotic Cells (%),[11],67%
same,Population Normal (%),[11],94%
same,Population Pyknosed Nuclei (%),[11],8%
same,Population Tubulin-Different-Phenotype (%),[11],15%
same,Total Cell Count,[11],659
same,Population Apoptotic (%),[12],39%
same,Population Healthy Nuclei (%),[12],80%
same,Population Hoechst High Intensity Objects (%),[12],6%
same,Population Mitochondria Different-Phenotype (%),[12],32%
same,Population Mitotic Cells (%),[12],60%
same,Population Normal (%),[12],93%
same,Population Pyknosed Nuclei (%),[12],7%
same,Population Tubulin-Different-Phenotype (%),[12],18%
same,Total Cell Count,[12],534

# — ChEMBL document CHEMBL5058577, “EUbOPEN Chemogenomics Library 2 (Multiplex)” (2022)
